What was measured:
Homo sapiens = species: Homo sapiens; assay: Selectivity ratio of Ki for human histamine H3 receptor to Ki for human histamine H4 receptor
Histamine H4 receptor [1] = target: T1, Histamine H4 receptor (Homo sapiens, UniProt Q9H3N8); assay: Displacement of [3H]histamine from human histamine H4 receptor expressed in HEK cells; format: cell-based, HEK293
Summary of the method: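 Displacement of [3H]histamine from membranes of HEK cells transiently expressing human H4R, H3R or H1R. pKi given as mean ± SEM of at least three independent measurements; n = 2 where noted.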

Histamine H3 receptor = Histamine H3 receptor (Homo sapiens, UniProt Q9Y5N1); assay: Displacement of [3H]histamine from human histamine H3 receptor expressed in HEK cells; format: cell-based, HEK293
[2] = target: Voltage-gated inwardly rectifying potassium channel KCNH2 (Homo sapiens, UniProt Q12809); assay: Displacement of [3H]astemizole from human ERG channel
Histamine H2 receptor = Histamine H2 receptor (Homo sapiens, UniProt P25021); assay: Displacement of [3H]histamine from human histamine H2 receptor expressed in HEK cells
Histamine H4 receptor [3] = target: T2, Histamine H4 receptor (Mus musculus, UniProt Q91ZY2); assay: Binding affinity to mouse histamine H4 receptor
T2 sequence (Q91ZY2 whole entry): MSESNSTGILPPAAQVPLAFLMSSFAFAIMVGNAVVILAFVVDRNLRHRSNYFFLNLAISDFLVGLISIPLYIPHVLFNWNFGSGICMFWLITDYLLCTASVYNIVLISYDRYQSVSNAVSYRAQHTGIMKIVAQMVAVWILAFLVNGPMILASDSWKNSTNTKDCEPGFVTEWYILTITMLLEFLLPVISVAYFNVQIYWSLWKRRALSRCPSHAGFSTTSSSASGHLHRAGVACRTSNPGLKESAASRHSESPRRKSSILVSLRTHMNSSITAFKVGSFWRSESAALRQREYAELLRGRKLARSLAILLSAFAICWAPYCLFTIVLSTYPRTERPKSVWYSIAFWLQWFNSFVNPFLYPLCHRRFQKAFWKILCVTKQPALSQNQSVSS

Histamine H4 receptor [4] = target: T1, Histamine H4 receptor; assay: Displacement of [3H]histamine from human histamine H4 receptor expressed in HEK cells by competitive kinetic analysis; format: cell-based, HEK293
Histamine H4 receptor [5] = target: T1, Histamine H4 receptor; assay: Antagonist activity at human histamine H4 receptor expressed in HEK cells assessed as inhibition of histamine-induced [35S]GTPgammaS binding; format: functional, cell-based, HEK293; details: for pKb: HEK293
Histamine H1 receptor = Histamine H1 receptor (Homo sapiens, UniProt P35367); assay: Displacement of [3H]histamine from human histamine H1 receptor expressed in HEK cells
Histamine H4 receptor [6] = target: Histamine H4 receptor (Rattus norvegicus, UniProt Q91ZY1); assay: Binding affinity to rat histamine H4 receptor
Sequence of Histamine H4 receptor (Rattus norvegicus, UniProt Q91ZY1) (Q91ZY1 whole entry): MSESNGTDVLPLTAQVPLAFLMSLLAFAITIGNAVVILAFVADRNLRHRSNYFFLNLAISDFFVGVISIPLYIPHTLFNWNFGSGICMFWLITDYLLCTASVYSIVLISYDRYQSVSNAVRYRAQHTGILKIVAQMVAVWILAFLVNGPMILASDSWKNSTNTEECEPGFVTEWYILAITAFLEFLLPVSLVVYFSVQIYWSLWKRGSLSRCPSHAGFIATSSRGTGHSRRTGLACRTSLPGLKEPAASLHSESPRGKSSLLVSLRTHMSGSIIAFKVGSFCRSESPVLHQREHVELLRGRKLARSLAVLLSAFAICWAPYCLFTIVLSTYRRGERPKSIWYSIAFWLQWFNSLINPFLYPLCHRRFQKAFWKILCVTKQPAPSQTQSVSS

Sequence of Histamine H2 receptor (P25021 whole entry): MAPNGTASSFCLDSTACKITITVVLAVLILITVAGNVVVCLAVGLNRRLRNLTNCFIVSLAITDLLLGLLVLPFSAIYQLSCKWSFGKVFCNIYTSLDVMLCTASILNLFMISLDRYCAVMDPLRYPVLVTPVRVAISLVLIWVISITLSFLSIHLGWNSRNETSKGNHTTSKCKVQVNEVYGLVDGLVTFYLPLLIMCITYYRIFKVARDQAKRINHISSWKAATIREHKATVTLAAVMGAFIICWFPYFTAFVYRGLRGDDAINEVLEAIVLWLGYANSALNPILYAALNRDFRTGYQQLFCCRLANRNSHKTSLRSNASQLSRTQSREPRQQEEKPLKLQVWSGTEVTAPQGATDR
Sequence of Voltage-gated inwardly rectifying potassium channel KCNH2 (Q12809 whole entry): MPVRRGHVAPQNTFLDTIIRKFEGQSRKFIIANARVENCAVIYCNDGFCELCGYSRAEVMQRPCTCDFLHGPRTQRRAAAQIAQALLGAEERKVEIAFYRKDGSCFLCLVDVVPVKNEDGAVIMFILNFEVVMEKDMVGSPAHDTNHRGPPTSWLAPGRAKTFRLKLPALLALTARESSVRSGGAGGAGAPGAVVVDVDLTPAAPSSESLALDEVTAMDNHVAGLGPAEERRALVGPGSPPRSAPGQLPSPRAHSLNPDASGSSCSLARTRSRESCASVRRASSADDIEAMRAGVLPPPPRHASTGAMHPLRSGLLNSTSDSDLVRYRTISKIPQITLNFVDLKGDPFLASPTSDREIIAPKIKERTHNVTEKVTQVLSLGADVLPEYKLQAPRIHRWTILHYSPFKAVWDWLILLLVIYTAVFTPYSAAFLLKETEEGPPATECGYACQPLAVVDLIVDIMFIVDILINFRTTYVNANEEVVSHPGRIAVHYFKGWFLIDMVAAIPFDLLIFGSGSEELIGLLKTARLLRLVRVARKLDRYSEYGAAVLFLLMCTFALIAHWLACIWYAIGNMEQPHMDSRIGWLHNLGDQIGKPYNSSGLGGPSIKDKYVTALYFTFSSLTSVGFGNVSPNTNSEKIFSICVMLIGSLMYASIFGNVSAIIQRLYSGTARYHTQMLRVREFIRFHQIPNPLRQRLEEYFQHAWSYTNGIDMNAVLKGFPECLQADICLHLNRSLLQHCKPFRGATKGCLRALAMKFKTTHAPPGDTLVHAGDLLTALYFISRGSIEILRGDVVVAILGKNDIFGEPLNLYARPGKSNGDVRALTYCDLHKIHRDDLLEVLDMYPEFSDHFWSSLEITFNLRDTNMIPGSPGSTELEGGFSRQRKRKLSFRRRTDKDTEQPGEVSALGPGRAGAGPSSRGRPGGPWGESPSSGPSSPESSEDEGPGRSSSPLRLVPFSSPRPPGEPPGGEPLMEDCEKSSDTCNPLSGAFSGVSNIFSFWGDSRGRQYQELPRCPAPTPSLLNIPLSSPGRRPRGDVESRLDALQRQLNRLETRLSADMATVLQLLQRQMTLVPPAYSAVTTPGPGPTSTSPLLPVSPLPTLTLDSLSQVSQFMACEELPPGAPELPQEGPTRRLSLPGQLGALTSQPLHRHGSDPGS
Sequence of Histamine H1 receptor (P35367 whole entry): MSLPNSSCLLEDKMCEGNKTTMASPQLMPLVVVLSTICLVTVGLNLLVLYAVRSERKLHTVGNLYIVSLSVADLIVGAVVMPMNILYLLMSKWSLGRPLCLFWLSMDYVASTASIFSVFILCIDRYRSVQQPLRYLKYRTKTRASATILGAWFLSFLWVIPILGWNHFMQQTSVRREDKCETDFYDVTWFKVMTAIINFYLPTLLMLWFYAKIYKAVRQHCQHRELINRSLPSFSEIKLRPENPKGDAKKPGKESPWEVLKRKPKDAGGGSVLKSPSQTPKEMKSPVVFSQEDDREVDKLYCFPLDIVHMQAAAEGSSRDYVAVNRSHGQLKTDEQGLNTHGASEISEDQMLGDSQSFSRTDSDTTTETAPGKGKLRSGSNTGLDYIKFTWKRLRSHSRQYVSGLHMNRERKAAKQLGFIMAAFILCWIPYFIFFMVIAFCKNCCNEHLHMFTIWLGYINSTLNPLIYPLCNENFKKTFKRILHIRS
Sequence of Histamine H3 receptor (Q9Y5N1 whole entry): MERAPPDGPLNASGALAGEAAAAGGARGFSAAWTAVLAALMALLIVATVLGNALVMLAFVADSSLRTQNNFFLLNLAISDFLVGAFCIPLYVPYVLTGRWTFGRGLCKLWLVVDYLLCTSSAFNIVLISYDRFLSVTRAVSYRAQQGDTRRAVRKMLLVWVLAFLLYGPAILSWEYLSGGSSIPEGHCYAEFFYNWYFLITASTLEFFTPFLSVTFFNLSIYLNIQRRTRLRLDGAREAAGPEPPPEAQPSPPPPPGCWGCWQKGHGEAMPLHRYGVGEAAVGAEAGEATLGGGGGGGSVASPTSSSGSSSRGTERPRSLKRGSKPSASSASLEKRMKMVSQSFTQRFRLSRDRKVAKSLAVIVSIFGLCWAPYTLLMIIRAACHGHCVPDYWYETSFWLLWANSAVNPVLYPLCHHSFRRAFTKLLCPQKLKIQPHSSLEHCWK

SMILES | Ratio Ki (Homo sapiens) | Ki (Histamine H4 receptor [1]) | Ki (Histamine H3 receptor) | Ki (Histamine H2 receptor) | Ki (Histamine H4 receptor [3]) | Kd (Histamine H4 receptor [4]) | IC50 (Histamine H4 receptor [5]) | pKb (Histamine H4 receptor [5]) | Ki (Histamine H1 receptor) | Ki (Histamine H4 receptor [6]) | Ki [2]
Nc1nc(N2CCNCC2)c2ccc(C3CC3)cc2n1 | 13 | 11.5 nM | 155 nM | – | – | – | – | – | – | – | 4680 nM
CN[C@@H]1CCN(c2cc(NCC3CC3)nc(N)n2)C1 [ADRIFORANT] | 22 | 10.2 nM | 186 nM | – | 55 nM | 25.1 nM | 53.7 nM | 8.46 | – | 55 nM | 3470 nM
CNC1CN(c2nc(N)nc3cc(C(C)(C)C)ccc23)C1 | 32 | 15.1 nM | 490 nM | – | – | – | – | – | – | – | –
CNC1CN(c2nc(N)nc3cc(C4CC4)ccc23)C1 | 98 | 7.08 nM | 692 nM | – | – | – | – | – | – | – | 3630 nM
CCc1ccc2c(N3CC[C@@H](NC)C3)nc(N)nc2c1 | 56 | 17 nM | 603 nM | – | – | – | – | – | – | – | 2750 nM
Nc1nc(N2CCNCC2)c2ccc(C3CCCC3)cc2n1 | 27 | 12.3 nM | 331 nM | – | – | – | – | – | – | – | 3390 nM
CCc1ccc2c(N3CCNCC3)nc(N)nc2c1 | 15 | 14.8 nM | 219 nM | – | – | – | – | – | – | – | 1510 nM
CCc1cnc2c(N3CCN(C)CC3)nc(N)nc2c1 | – | 9.33 nM | 214 nM | – | – | – | – | – | – | – | –
CCc1ccc2c(N3CC(NC)C3)nc(N)nc2c1 | 89 | 11.2 nM | 617 nM | – | – | – | – | – | – | – | 2450 nM
CC(C)(C)c1ccc2c(N3CCNCC3)nc(N)nc2c1 | 24 | 35.5 nM | 851 nM | – | – | – | – | – | – | – | –
CN1CCN(c2nc(N)nc3cccnc23)CC1 | – | 30.9 nM | – | – | – | – | – | – | – | – | –
CN[C@@H]1CCN(c2nc(N)nc3cc(C4CC4)ccc23)C1 | 8 | 21.9 nM | 178 nM | – | – | – | – | – | – | – | –
CN1CCN(c2nc(N)nc3ccccc23)CC1 | – | 44.7 nM | – | – | – | – | – | – | – | – | –
Nc1nc(N2CCNCC2)c2ccc(-c3ccco3)cc2n1 | – | 15.1 nM | – | – | – | 40.7 nM | – | – | – | – | –
CNC1CN(c2nc(N)nc3cc(C4CCCC4)ccc23)C1 | 47 | 3.39 nM | 158 nM | – | – | – | – | – | – | – | 832 nM

The next lines start with results.

Ratio Ki (Homo sapiens) | Ki (Histamine H4 receptor [1]) | Ki (Histamine H3 receptor) | Ki (Histamine H2 receptor) | Ki (Histamine H4 receptor [3]) | Kd (Histamine H4 receptor [4]) | IC50 (Histamine H4 receptor [5]) | pKb (Histamine H4 receptor [5]) | Ki (Histamine H1 receptor) | Ki (Histamine H4 receptor [6]) | SMILES | Ki [2]
23 | 6.46 nM | 151 nM | 2820 nM | 19.5 nM | 10.2 nM | 97.7 nM | 8.2 | 16600 nM | 27.5 nM | CNC1CN(c2nc(N)nc3cc(C4CCCC4)cnc23)C1 | > 100000 nM
120 | 5.25 nM | 631 nM | – | 15.1 nM | 13.5 nM | 70.8 nM | 8.33 | 20900 nM | 29.5 nM | CNC1CN(c2nc(N)nc3cc(C4CC4)cnc23)C1 | > 100000 nM
186 | 53.7 nM | 9550 nM | – | – | – | – | – | – | – | CNC1CN(c2nc(N)nc3cc(C#N)cnc23)C1 | > 100000 nM
12 | 12.3 nM | 145 nM | – | – | – | – | – | – | – | CN[C@@H]1CCN(c2nc(N)nc3cc(C(C)C)cnc23)C1 | –
– | 25.1 nM | 832 nM | – | – | – | – | – | – | – | CNC1CN(c2nc(N)nc3cc(C(C)C)cnc23)C1 | –
98 | 10.2 nM | 1000 nM | – | – | – | – | – | – | – | CN[C@@H]1CCN(c2nc(N)nc3cc(C4CC4)cnc23)C1 | > 100000 nM
72 | 10.7 nM | 776 nM | 14100 nM | 50.1 nM | 8.51 nM | 112 nM | 8.14 | 33900 nM | 70.8 nM | CCc1cnc2c(N3CC(NC)C3)nc(N)nc2c1 | 34700 nM
166 | 9.12 nM | 1510 nM | 3160 nM | 85.1 nM | 21.4 nM | 126 nM | 8.08 | 11200 nM | 138 nM | CCc1cnc2c(N3CC[C@@H](NC)C3)nc(N)nc2c1 | 43700 nM

From ChEMBL document CHEMBL2375287, “A novel series of histamine H4 receptor antagonists based on the pyrido[3,2-d]pyrimidine scaffold: comparison of hERG binding and target residence time with PF-3893787” (Bioorg Med Chem Lett, 2013)
